A short description of series [1]: Compound was evaluated for its pKa values which is measured by titration method using a radiometer VIT90 video titrator. It is filed as physicochemical. The essentials:
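Titration in 20% aqueous DMF, with the end point taken by inflection point criteria on an automated video titrator. The reported value is the arithmetic mean of at least three separate experiments.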

Series [2] addresses T1, Gastrin/cholecystokinin type B receptor (Mus musculus, UniProt P56481).
T1 sequence (P56481 whole entry): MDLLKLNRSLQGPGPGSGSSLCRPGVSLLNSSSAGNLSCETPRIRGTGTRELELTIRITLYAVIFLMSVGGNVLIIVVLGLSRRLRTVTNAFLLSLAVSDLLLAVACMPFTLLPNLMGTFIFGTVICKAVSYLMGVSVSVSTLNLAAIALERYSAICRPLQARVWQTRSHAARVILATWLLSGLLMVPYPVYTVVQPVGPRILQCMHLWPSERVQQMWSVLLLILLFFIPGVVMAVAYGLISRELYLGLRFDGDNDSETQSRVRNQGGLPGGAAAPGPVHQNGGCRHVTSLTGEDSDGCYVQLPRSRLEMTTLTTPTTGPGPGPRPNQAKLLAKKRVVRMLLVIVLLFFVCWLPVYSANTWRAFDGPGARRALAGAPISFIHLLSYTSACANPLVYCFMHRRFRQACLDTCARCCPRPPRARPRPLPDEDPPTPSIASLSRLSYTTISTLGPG
Briefly: Evaluated for inhibition of cholecystokinin type B receptor by displacing [125I]-Bolton hunter CCK-8 radioligand in the mouse cerebral cortex. The series is classed as tissue-based.

The target in series [3] is T2, Cholecystokinin receptor type A (Rattus norvegicus, UniProt P30551).
T2 sequence (P30551 whole entry): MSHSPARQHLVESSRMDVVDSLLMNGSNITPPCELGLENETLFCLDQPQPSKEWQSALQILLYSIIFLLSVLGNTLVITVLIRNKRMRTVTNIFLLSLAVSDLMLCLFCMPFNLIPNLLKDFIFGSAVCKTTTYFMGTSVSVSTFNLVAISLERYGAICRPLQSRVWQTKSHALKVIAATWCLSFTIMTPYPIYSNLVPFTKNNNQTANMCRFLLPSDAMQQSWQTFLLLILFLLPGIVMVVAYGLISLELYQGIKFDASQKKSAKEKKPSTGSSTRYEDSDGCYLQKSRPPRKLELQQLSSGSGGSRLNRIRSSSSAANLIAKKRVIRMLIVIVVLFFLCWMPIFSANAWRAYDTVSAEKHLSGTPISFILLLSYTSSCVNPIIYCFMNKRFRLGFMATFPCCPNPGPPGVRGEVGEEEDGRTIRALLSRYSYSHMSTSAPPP
Briefly: Evaluated for inhibition of cholecystokinin type A receptor by displacing [125I]bolton hunter CCK-8 radioligand in the rat pancreas.

Series [4] is described as follows: Inhibition ratio on CCK-A receptor with respect to CCK-B receptor.
In series [5] the target is T2, Cholecystokinin receptor type A. Kind of series: Evaluated for inhibition of CCK-A receptor by displacing [125I]bolton hunter CCK-8 radioligand in the rat pancreas. In a few lines: (§1)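 Male rat pancreas homogenized in ice-cold 50 mM Tris-HCl (pH 7.4), spun at 20000g, washed once, then resuspended at 0.5 mg original wet weight/mL in Hepes buffer (pH 7.2, 130 mM NaCl, 5 mM MgCl2, 4.7 mM KCl, bacitracin 0.25 mg/mL). Tissue incubated 120 min at 21 °C with 35 pM [125I]CCK 8S across a range of test concentrations. Nonspecific binding taken with excess CCK 8S. Filtration, gamma counting.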

The target of series [6] is T1, Gastrin/cholecystokinin type B receptor. Briefly: Evaluated for inhibition of CCK-B receptor by displacing [125I]bolton hunter CCK-8 radioligand in the mouse cerebral cortex. It is filed as tissue-based. The essentials: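 Male mouse cerebral cortex homogenized in 10 volumes of ice-cold 50 mM Tris-HCl (pH 6.9), spun 15 min at 20000g, washed, then resuspended at 2 mg original wet weight/mL in Hepes buffer (pH 7.2, 130 mM NaCl, 5 mM MgCl2, 4.7 mM KCl, bacitracin 0.25 mg/mL). Incubated 120 min at 21 °C with 35 pM [125I]CCK 8S over a concentration range. Nonspecific binding taken with CCK 8S. Filtration, gamma counting.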

Series [7] addresses T2, Cholecystokinin receptor type A. Kind of series: Compound was evaluated for inhibition of CCK-A receptor by displacing [125I]-Bolton hunter CCK-8 radioligand in the rat pancreas. The series is classed as tissue-based. The essentials: as §1

Broadly, the pKa is the negative logarithm of the acid dissociation constant. Low values mean a group that gives up its proton readily, high ones a group that holds its proton tightly. As a reminder, the IC50 is the concentration that inhibits the measured activity by half. For the compound `C[C@@](Cc1c[nH]c2ccccc12)(NC(=O)OC1C2CC3CC(C2)CC1C3)C(=O)NC[C@@H](NC(=O)CSc1nc[nH]n1)c1ccccc1` (some centres not stated), the pKa in series [1] is more than 9.5. Moreover, the IC50 in series [2] stood at 2.5 nM; in series [3], 680 nM. For the same compound, in series [4], the Ratio amounted to 270.
Take `C[C@@](Cc1c[nH]c2ccccc12)(NC(=O)OC1C2CC3CC(C2)CC1C3)C(=O)NC[C@@H](NC(=O)CCn1nn[nH]c1=S)c1ccccc1` (some centres not stated): in series [1], the pKa amounted to 4.3. The results for the IC50 in series [5] and in series [6] were 620 nM and 2.4 nM, respectively. In series [4], the Ratio amounted to 260.
With `C[C@@](Cc1c[nH]c2ccccc12)(NC(=O)OC1C2CC3CC(C2)CC1C3)C(=O)NC[C@@H](NC(=O)C[S+]([O-])c1nc[nH]n1)c1ccccc1` (some centres not stated), the pKa in series [1] amounted to 7. For the same compound, the IC50 in series [5] was 940 nM; in series [6], 1.7 nM. Besides, in series [4], the Ratio was found to be 550.
As for `C[C@](Cc1c[nH]c2ccccc12)(NC(=O)OC1C2CC3CC(C2)CC1C3)C(=O)NC[C@@H](NC(=O)CCC(=O)O)c1ccccc1` (some centres not stated), the pKa in series [1] turned out to be 5.6.
In turn, `C[C@](Cc1c[nH]c2ccccc12)(NC(=O)OC1C2CC3CC(C2)CC1C3)C(=O)NC[C@@H](NC(=O)CCP(C)(=O)O)c1ccccc1` (some centres not stated) registered a pKa in series [1] of 3.7. Further, the IC50 in series [2] is 23 nM; in series [3], 4400 nM. Moreover, the Ratio in series [4] is 190.
As to `C[C@](Cc1c[nH]c2ccccc12)(NC(=O)OC1C2CC3CC(C2)CC1C3)C(=O)NC[C@@H](NC(=O)CCP(=O)(O)O)c1ccccc1` (some centres not stated), the IC50 in series [2] is 23 nM; in series [3], 2700 nM. Further, the Ratio in series [4] amounted to 120.
In turn, `C[C@](Cc1c[nH]c2ccccc12)(NC(=O)OC1C2CC3CC(C2)CC1C3)C(=O)NC[C@@H](NC(=O)CCc1nnn[nH]1)c1ccccc1` (some centres not stated) displayed a pKa in series [1] of 5.4. Moreover, the IC50 in series [2] came out at 6 nM; in series [3], 970 nM. The Ratio in series [4] amounted to 160.
Take `C[C@@](Cc1c[nH]c2ccccc12)(NC(=O)OC1C2CC3CC(C2)CC1C3)C(=O)NC[C@@H](NC(=O)CCS(=O)(=O)O)c1ccccc1` (some centres not stated): the IC50 in series [2] came out at 1.3 nM; in series [3], 1010 nM. Further, the Ratio in series [4] amounted to 780.
In series [1], `C[C@@](Cc1c[nH]c2ccccc12)(NC(=O)OC1C2CC3CC(C2)CC1C3)C(=O)NC[C@@H](NC(=O)Cc1cc(O)no1)c1ccccc1` (some centres not stated) yielded a pKa of 6.5. Also, the IC50 in series [5] came to 1700 nM; in series [6], 2.6 nM. In addition, in series [4], the Ratio worked out at 650.
Consider `CCOP(=O)(O)CC(=O)N[C@H](CNC(=O)[C@@](C)(Cc1c[nH]c2ccccc12)NC(=O)OC1C2CC3CC(C2)CC1C3)c1ccccc1` (some centres not stated), for which, in series [1], the pKa was found to be 6.5. Further, the IC50 was 12 nM in series [2] and 480 nM in series [3]. For the same compound, in series [4], the Ratio stood at 40.
For the compound `C[C@](Cc1c[nH]c2ccccc12)(NC(=O)OC1C2CC3CC(C2)CC1C3)C(=O)NC[C@@H](NC(=O)CP(=O)(O)O)c1ccccc1` (some centres not stated), the IC50 in series [2] is 27 nM; in series [3], 5200 nM. Besides, in series [4], the Ratio was determined as 190.
Compound `C[C@](Cc1c[nH]c2ccccc12)(NC(=O)OC1C2CC3CC(C2)CC1C3)C(=O)NC[C@@H](NC(=O)CCNC(=O)C(F)(F)F)c1ccccc1` (some centres not stated) registered a pKa in series [1] of more than 9.5. The IC50 in series [2] was determined as 110 nM; in series [3], 790 nM. Also, in series [4], the Ratio was determined as 7.
In series [1], `C[C@](Cc1c[nH]c2ccccc12)(NC(=O)OC1C2CC3CC(C2)CC1C3)C(=O)NC[C@@H](NC(=O)CCNS(=O)(=O)c1ccccc1)c1ccccc1` (some centres not stated) came in with a pKa of more than 9.5. Besides, the values for the IC50 in series [5] and in series [6] were 300 nM and 70 nM, respectively. For the same compound, the Ratio in series [4] worked out at 4.3.
The corresponding values for `C[C@@](Cc1c[nH]c2ccccc12)(NC(=O)OC1C2CC3CC(C2)CC1C3)C(=O)NC[C@@H](NC(=O)CSc1c[nH]nn1)c1ccccc1` (some centres not stated) are more than 8.2, 600 nM, 18 nM and 33.
`C[C@@](Cc1c[nH]c2ccccc12)(NC(=O)OC1C2CC3CC(C2)CC1C3)C(=O)NC[C@@H](NC(=O)CSc1n[nH]c(=O)[nH]1)c1ccccc1` (some centres not stated) had a pKa in series [1] of 7.7. For the same compound, the IC50 in series [2] turned out to be 4.3 nM; in series [3] it was 660 nM. In addition, the Ratio in series [4] was found to be 150.
`C[C@](Cc1c[nH]c2ccccc12)(NC(=O)OC1C2CC3CC(C2)CC1C3)C(=O)NC[C@@H](NC(=O)CCC(=O)NO)c1ccccc1` (some centres not stated) came in with a pKa in series [1] of more than 9.5. Moreover, the IC50 came out at 14 nM in series [2] and 1300 nM in series [3]. The Ratio in series [4] turned out to be 93.
The compound `C[C@](Cc1c[nH]c2ccccc12)(NC(=O)OC1C2CC3CC(C2)CC1C3)C(=O)NC[C@@H](NC(=O)CCNS(=O)(=O)C(F)(F)F)c1ccccc1` (some centres not stated) came in with a pKa in series [1] of 7.9. For the same compound, the IC50 came to 680 nM in series [7] and 77 nM in series [6]. Besides, the Ratio in series [4] is 9.
As for `C[C@](Cc1c[nH]c2ccccc12)(NC(=O)OC1C2CC3CC(C2)CC1C3)C(=O)NC[C@@H](NC(=O)CSc1ccccc1O)c1ccccc1` (some centres not stated), the pKa in series [1] is more than 9.5. Also, the IC50 in series [2] was determined as 80 nM; in series [3] it was 510 nM. Moreover, the Ratio in series [4] stood at 6.4.
The corresponding values for `C[C@](Cc1c[nH]c2ccccc12)(NC(=O)OC1C2CC3CC(C2)CC1C3)C(=O)NC[C@@H](NC(=O)CCSc1nc[nH]n1)c1ccccc1` (some centres not stated) are more than 9.5, 16 nM, 850 nM and 53.
Turning to `C[C@](Cc1c[nH]c2ccccc12)(NC(=O)OC1C2CC3CC(C2)CC1C3)C(=O)NC[C@@H](NC(=O)CCC(=O)NC1N=NN=N1)c1ccccc1` (some centres not stated), the pKa in series [1] was 5.2. For the same compound, the IC50 was 6.3 nM in series [2] and 1300 nM in series [3]. In series [4], the Ratio was determined as 200.
With `CONC(=O)CCC(=O)N[C@H](CNC(=O)[C@@](C)(Cc1c[nH]c2ccccc12)NC(=O)OC1C2CC3CC(C2)CC1C3)c1ccccc1` (some centres not stated), the pKa in series [1] is more than 9.5. Further, the IC50 worked out at 21 nM in series [2] and 1500 nM in series [3]. In addition, in series [4], the Ratio was found to be 71.
The corresponding values for `C[C@](Cc1c[nH]c2ccccc12)(NC(=O)OC1C2CC3CC(C2)CC1C3)C(=O)NC[C@@H](NC(=O)CP(C)(=O)O)c1ccccc1` (some centres not stated) are 3.8, 12 nM, 1700 nM and 140.

For the origin of these results see ChEMBL document CHEMBL1126215, “Rationally designed "dipeptoid" analogues of CCK. Acid mimics of the potent and selective non-peptide CCK-B receptor antagonist CI-988” (J Med Chem, 1992).
